Results as given in ChEMBL document CHEMBL1149024, “Naturally occurring antiacne agents” (1994).
Converted amounts (≈) assume the structure as drawn. The source made the active and inactive calls. The calls are words filed in the database; no cut-off is given here.

How the values were obtained:
Cutibacterium acnes [1] = assay: Antimicrobial activity Propionibacterium acnes ATCC 11827 after 2 days by broth dilution method; assay type: functional; conditions: Cutibacterium acnes, ATCC 11827, 48 h; for MIC: read-out: MIC
Summary of the method: (§1)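 Serial twofold dilutions in DMF; 30 µl of each added to 3 ml NYG broth (0.8% nutrient broth, 0.5% yeast extract, 0.1% glucose), then inoculated with 30 µl of a two-day-old culture. Incubated 2 days at 37°; growth read as turbidity (OD 660 nm). MIC is the lowest concentration giving complete growth inhibition, determined at least twice.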

Cutibacterium acnes [2] = assay: Antimicrobial activity Propionibacterium acnes ATCC 11827 up to 200 ug/ml after 2 days by broth dilution method; assay type: functional, organism-based; summary of the method: as §1
Cutibacterium acnes [3] = assay: Antimicrobial activity Propionibacterium acnes ATCC 11827 after 2 days by twofold dilution method in presence of 1000 units of lipase; assay type: functional; conditions: ATCC 11827, 48 h

SMILES	MIC (Cutibacterium acnes [1])	also measured
CC1=CCC2C(C1)C2(C)C (configuration not stated) [CARENE]	50 µg/mL (≈ 367 µM)	
CCCCCCCCCCCCCCCCCCO [CETOSTEARYL ALCOHOL]	> 800 µg/mL	
CCCCCCCCCCCCCCCCO [CETYL ALCOHOL]	0.78 µg/mL (≈ 3.22 µM)	MBC (Cutibacterium acnes [1]): 1.56 µg/mL (≈ 6.43 µM)
CC(C)CCC[C@@H](C)[C@H]1CC[C@H]2[C@@H]3CC=C4C[C@@H](O)CC[C@]4(C)[C@H]3CC[C@]12C [CHOLESTEROL]	> 800 µg/mL	
CC(C)=CCC/C(C)=C/[C@H](O)C/C(C)=C/CC/C(C)=C/CO [CRINITOL]	25 µg/mL (≈ 81.6 µM)	
C=C(C)[C@H]1CC=C(C)CC1 [D-LIMONENE]	50 µg/mL (≈ 367 µM)	
CCCCCCCCC(C)O (configuration not stated) [DECAN-2-OL]	100 µg/mL (≈ 632 µM)	
CCCCCCCCCCO [DECANOL]	25 µg/mL (≈ 158 µM)	MBC (Cutibacterium acnes [1]): 50 µg/mL (≈ 316 µM)
CCCCCCCCCCCC(=O)O [DODECANOATE]	50 µg/mL (≈ 250 µM)	
CCCCCCCCCCCCO [DODECANOL]	3.13 µg/mL (≈ 16.8 µM)	MBC (Cutibacterium acnes [1]): 6.25 µg/mL (≈ 33.5 µM)
C=CCc1ccc(O)c(OC)c1 [EUGENOL]	50 µg/mL (≈ 304 µM)	
CC(C)=CCC/C(C)=C/CC/C(C)=C/CO [FARNESOL]	6.25 µg/mL (≈ 28.1 µM)	
CC(C)=CCC/C(C)=C/CO [GERANIOL]	400 µg/mL (≈ 2590 µM)	
CCCCCC/C=C\CCCCCCCc1cccc(O)c1C(=O)O [GINGKOLIC ACID]	0.78 µg/mL (≈ 2.25 µM)	
CCCC(O)CC (configuration not stated) [HEXAN-3-OL]	> 800 µg/mL	
CC(C)c1cccc(=O)c(O)c1 [HINOKITIOL]	12.5 µg/mL (≈ 76.1 µM)	
c1ccc2[nH]ccc2c1 [INDOLE]	200 µg/mL (≈ 1710 µM)	
C/C=C/c1ccc2c(c1)OCO2 [ISOSAFROLE]	200 µg/mL (≈ 1230 µM)	
C=CC(C)(O)CCC=C(C)C (configuration not stated) [LINALOOL]	200 µg/mL (≈ 1300 µM)	
C=C1[C@H]2CC[C@@H]3[C@H]2C(C)(C)CCC[C@]13C [LONGIFORENE]	6.25 µg/mL (≈ 30.6 µM)	

SMILES	MIC (Cutibacterium acnes [1])	also measured
CC1CCC(C(C)C)C(O)C1 (configuration not stated) [MENTHOL]	400 µg/mL (≈ 2560 µM)	
C=CCc1ccc(OC)c(OC)c1 [METHYLEUGENOL]	200 µg/mL (≈ 1120 µM)	
CCCCCCCCCCCCCCO [MYRISTYL ALCOHOL]	1.56 µg/mL (≈ 7.28 µM)	MBC (Cutibacterium acnes [1]): 1.56 µg/mL (≈ 7.28 µM)
CC(C)c1oc(=O)cc2c1[C@@H](O)[C@H]1OC(=O)[C@@]3(C)[C@@H](O)[C@H]4O[C@H]4[C@@]2(C)[C@@H]13 [NAGILACTONE C]	> 800 µg/mL	
CC(C)[C@H]1OC(=O)C=C2C13O[C@@H]3[C@H]1OC(=O)[C@@]3(C)[C@@H](O)CC[C@@]2(C)[C@@H]13 (some centres not stated) [NAGILACTONE E]	> 800 µg/mL	
C=CC(C)(O)CC/C=C(\C)CCC=C(C)C (configuration not stated) [NEROLIDOL]	25 µg/mL (≈ 112 µM)	
CCCCCCCCCO [NONANOL]	100 µg/mL (≈ 693 µM)	MBC (Cutibacterium acnes [1]): 200 µg/mL (≈ 1390 µM)
CCCCCCCCO [OCTANOL]	200 µg/mL (≈ 1540 µM)	
CCCCCCCCCCCCCCCOC(=O)CCCCCCCCCCC [PENTADECANYLDODECANOATE]		Activity (Cutibacterium acnes [2]): inactive; MIC (Cutibacterium acnes [3]): 1.56 µg/mL
CC1(C)CCC[C@]2(C)[C@@H](C=O)C(C=O)=CC[C@@H]12 [POLYGODIAL]	25 µg/mL (≈ 107 µM)	
C=CCc1ccc2c(c1)OCO2 [SAFROLE]	50 µg/mL (≈ 308 µM)	
O=C(O)c1ccccc1O [SALICYLIC ACID]	400 µg/mL (≈ 2900 µM)	
CC1=CCC(O)(C(C)C)CC1 (configuration not stated) [TERPINEOL]	800 µg/mL (≈ 5190 µM)	
CC1=CCC(=C(C)C)CC1 [TERPINOLENE]	50 µg/mL (≈ 367 µM)	
Cc1ccc(C(C)C)c(O)c1 [THYMOL]	200 µg/mL (≈ 1330 µM)	
CC(C)c1c(O)ccc2c1CC[C@H]1C(C)(C)CCC[C@]21C [TOTAROL]	0.39 µg/mL (≈ 1.36 µM)	
C/C=C/c1cc(OC)c(OC)cc1OC [TRANS-ASARONE]	100 µg/mL (≈ 480 µM)	
CCCCCCCCCCCCCO [TRIDECAN-1-OL]	1.56 µg/mL (≈ 7.79 µM)	MBC (Cutibacterium acnes [1]): 3.13 µg/mL (≈ 15.6 µM)
CCCCCCCCCCCO [UNDECANOL]	12.5 µg/mL (≈ 72.5 µM)	MBC (Cutibacterium acnes [1]): 25 µg/mL (≈ 145 µM)
